Reference: ChEMBL document CHEMBL3272177, “Hypolipidemic alkoxybenzoic acids” (1976)

What was measured:
Set-up in all cases: scale not given: the % may be the effect or the level left
Rattus norvegicus [1] = species on record: Rattus norvegicus; test: Reduction in sterol level in CFE rat […] in serum at 0.1% of diet treated through diet for 6 days relative to control; type: functional
In short: (§1)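 Compound dissolved in methanol-chloroform (1:3 v/v), mixed into ground rat chow at 0.1, 0.05 or 0.025% (w/w), and solvent evaporated; controls received solvent-treated chow. Rats fed ad libitum with water for 6 days, then killed fed and bled. Serum sterols and triglycerides measured by autoanalyzer. Values given as percent of control, mean ± SE; significance by Student's t test.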

Rattus norvegicus [2] = species on record: Rattus norvegicus; test: Reduction in sterol level in CFE rat […] in serum at 0.05% of diet treated through diet for 6 days relative to control; type: functional; in short: as §1
Rattus norvegicus [3] = species on record: Rattus norvegicus; test: Reduction in sterol level in CFE rat […] at 0.025% of diet treated through diet for 6 days relative to control; type: functional, Serum; in short: as §1
Rattus norvegicus [4] = species on record: Rattus norvegicus; test: Reduction in triglyceride level in CFE rat […] in serum at 0.1% of diet treated through diet for 6 days relative to control; type: functional; in short: as §1
Rattus norvegicus [5] = species on record: Rattus norvegicus; test: Reduction in triglyceride level in CFE rat […] in serum at 0.05% of diet treated through diet for 6 days relative to control; type: functional; in short: as §1
Rattus norvegicus [6] = species on record: Rattus norvegicus; test: Reduction in triglyceride level in CFE rat […] at 0.025% of diet treated through diet for 6 days relative to control; type: functional, Serum; in short: as §1
Rattus norvegicus [7] = species on record: Rattus norvegicus; test: Reduction in sterol level in CFE rat […] in serum at 0.005% of diet treated through diet for 6 days relative to control; type: functional
Rattus norvegicus [8] = species on record: Rattus norvegicus; test: Reduction in triglyceride level in CFE rat […] in serum at 0.005% of diet treated through diet for 6 days relative to control; type: functional
Rattus norvegicus [9] = species on record: Rattus norvegicus; test: Reduction in sterol level in CFE rat […] in serum at 0.3% of diet treated through diet for 6 days relative to control; type: functional
Rattus norvegicus [10] = species on record: Rattus norvegicus; test: Reduction in triglyceride level in CFE rat […] in serum at 0.3% of diet treated through diet for 6 days relative to control; type: functional

| SMILES | Activity (Rattus norvegicus [1]) | Activity (Rattus norvegicus [2]) | Activity (Rattus norvegicus [3]) | Activity (Rattus norvegicus [4]) | Activity (Rattus norvegicus [5]) | Activity (Rattus norvegicus [6]) | Activity (Rattus norvegicus [7]) | Activity (Rattus norvegicus [8]) | Activity (Rattus norvegicus [9]) | Activity (Rattus norvegicus [10]) |
| --- | --- | --- | --- | --- | --- | --- | --- | --- | --- | --- |
| CCCCCCCCCCCCCCCCOc1ccc(C(=O)O)cc1 | 74% | 83% | 89% | 46% | 62% | 58% |  |  |  |  |
| CC(C)=CCC/C(C)=C/CC/C(C)=C/COc1ccc(C(=O)O)cc1 | 87% | 102% | 108% | 133% | 111% | 131% |  |  |  |  |
| CCCCCCCCCCCC1OC1CCCOc1ccc(C(=O)O)cc1 (stereo not given) | 85% | 85% | 90% | 55% | 52% | 74% |  |  |  |  |
| O=C(O)c1ccc(OC(=O)C2C3CC4CC(C3)CC2C4)cc1 (stereo not given) | 92% | 99% | 93% | 113% | 101% | 90% |  |  |  |  |
| O=C(O)c1ccc(OCCCCCCCCCCCCCCCOc2ccc(C(=O)O)cc2)cc1 | 94% | 103% | 97% | 51% | 77% | 64% |  |  |  |  |
| CCCCCCCCCCCC(=O)CCOc1ccc(C(=O)O)cc1 | 92% | 89% | 89% | 74% | 75% | 84% |  |  |  |  |
| FC(F)(F)c1ccc(-c2ccc(OCCN3CCCC3)cc2)cc1 [BOXIDINE] |  |  |  |  |  |  | 60% | 55% |  |  |
| CCOC(=O)C(C)(C)Oc1ccc(Cl)cc1 [CLOFIBRATE] |  |  |  |  |  |  |  |  | 81% | 42% |
